Calls of active or inactive are those of the source. The calls are words filed in the database; no cut-off is given here.
What was measured:
SiHa = assay: Growth inhibition of human SiHa cells by SRB assay; format: functional
ZR-75-1 = assay: Growth inhibition of human ZR-75-1 cells by SRB assay; format: functional
Bos taurus = organism: Bos taurus; assay: Inhibition of bovine tubulin polymerization after 1 hr at 1 min interval by fluorescence assay
Outline: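 Bovine brain tubulin, 2 mg/mL, in PEM buffer (80 mM PIPES, 0.5 mM EGTA, 2 mM MgCl2, pH 6.9) with fluorescent reporter, compounds at 3 μM, 37 °C. Reaction started by adding 1 mM GTP. Polymerization followed as fluorescence gain (ex 360/em 420 nm), read every 1 min for 1 h. Nocodazole as positive control.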

[1] = Growth inhibition of human Gurav cells by SRB assay; format: functional
A2780 = assay: Growth inhibition of human A2780 cells by SRB assay; format: functional
HOP-62 = assay: Growth inhibition of human HOP62 cells by SRB assay; format: functional
[2] = Growth inhibition of human DWD cells by SRB assay; format: functional
A549 [3] = assay: Cell cycle arrest in human A549 cells assessed as accumulation at G2/M phase at 5 uM after 48 hrs by propidium iodide staining-based flow cytometric analysis; format: functional
Outline: (§1)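 A549 cells treated 48 h (5 μM test agents; 1 μM standard), trypsin-EDTA harvest, PBS wash, fixed in ice-cold 70% ethanol at 4 °C for 30 min, then stained 30 min at room temperature in the dark with propidium iodide/trisodium citrate/Triton X-100 solution. DNA content by flow cytometry; G2/M fraction compared with untreated control.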

KB = assay: Growth inhibition of human KB cells by SRB assay; format: functional
MCF7 = assay: Growth inhibition of human MCF7 cells by SRB assay; format: functional
A549 [4] = assay: Inhibition of alpha-tubulin in human A549 cells assessed as ratio of free to polymerized tubulin at 5 uM after 24 hrs by densitometric analysis relative to control; format: cell-based
Outline: (§2)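 A549 cells exposed 24 h (5 μM test agents; 1 μM nocodazole or taxol). Spun 15000g, 30 min, 22 °C to give soluble and polymerized fractions. α-Tubulin Western blot; band densitometry as soluble/polymerized ratio.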

PC-3 = assay: Growth inhibition of human PC3 cells by SRB assay; format: functional
A549 [5] = assay: Growth inhibition of human A549 cells by SRB assay; format: functional
COLO 205 = assay: Growth inhibition of human COLO205 cells by SRB assay; format: functional
A549 [6] = assay: Cell cycle arrest in human A549 cells assessed as accumulation at G2/M phase at 1 uM after 48 hrs by propidium iodide staining-based flow cytometric analysis relative to control; format: functional; outline: as §1
A549 [7] = assay: Inhibition of alpha-tubulin in human A549 cells assessed as ratio of free to polymerized tubulin at 1 uM after 24 hrs by densitometric analysis relative to control; format: cell-based; outline: as §2

inhibition (Bos taurus) | GI50 (A2780) | GI50 (KB) | GI50 (MCF7) | GI50 (PC-3) | GI50 (A549 [5]) | GI50 (COLO 205) | Compound | GI50 (SiHa) | GI50 (ZR-75-1) | GI50 [1] | GI50 (HOP-62) | GI50 [2] | Activity (A549 [3]) | fold change (FC) (A549 [4]) | Activity (A549 [6]) | fold change (FC) (A549 [7])
48.8% | 190 nM | 2110 nM | 170 nM | 180 nM | < 100 nM | 190 nM | COc1cc(-c2ccc(-c3ccc(-c4nc5cc(C)ccc5[nH]4)cc3)cc2)cc(OC)c1OC | 170 nM | 190 nM | 170 nM | 2370 nM | 170 nM | Active | 1.3 |  | 
98.3% | 170 nM | 2110 nM | < 100 nM | 170 nM | < 100 nM | 190 nM | COc1cc(-c2ccc(-c3ccc(-c4nc5c(O)cccc5[nH]4)cc3)cc2)cc(OC)c1OC | 170 nM | 190 nM | 170 nM | 190 nM | 190 nM | Active | 1.4 |  | 
 | 9210 nM | 2980 nM | 6380 nM | 9720 nM | 2110 nM | 8320 nM | COc1cc(-c2ccc(-c3ccc(-c4nc5ccccc5[nH]4)cc3)cc2)cc(OC)c1OC | 4980 nM | 9710 nM | 7100 nM | 9430 nM | 8010 nM |  |  |  | 

Continued, molecule first:

Compound | inhibition (Bos taurus) | GI50 (A2780) | GI50 (KB) | GI50 (MCF7) | GI50 (PC-3) | GI50 (A549 [5]) | GI50 (COLO 205) | GI50 (SiHa) | GI50 (ZR-75-1) | GI50 [1] | GI50 (HOP-62) | GI50 [2] | Activity (A549 [3]) | fold change (FC) (A549 [4]) | Activity (A549 [6]) | fold change (FC) (A549 [7])
COC(=O)Nc1nc2cc(C(=O)c3cccs3)ccc2[nH]1 | 58.9% |  |  |  |  |  |  |  |  |  |  |  |  |  | Active | 1.5
Oc1ccc(-c2ccc(-c3ccc(-c4nc5c(O)cccc5[nH]4)cc3)cc2)cc1 | 36.3% | 2920 nM | 3190 nM | 190 nM | 190 nM | 170 nM | 2600 nM | 2410 nM | 2650 nM | 190 nM | 2410 nM | 2700 nM | Active | 1.1 |  | 
CC(=O)O[C@H]1C(=O)[C@@]2(C)[C@H]([C@H](OC(=O)c3ccccc3)[C@]3(O)C[C@H](OC(=O)[C@H](O)[C@@H](NC(=O)c4ccccc4)c4ccccc4)C(C)=C1C3(C)C)[C@]1(OC(C)=O)CO[C@@H]1C[C@@H]2O |  |  |  |  |  |  |  |  |  |  |  |  |  |  |  | 0.5
